High-throughput results as filed in PubChem.
XBP1 UPR activ = activators of adaptive XBP1 UPR arm, primary screen, cell-based, CHO-XBP1 luciferase reporter, luminescence, uHTS. IRE1-XBP1 UPR activation; percent of tunicamycin response, DMSO as zero. activation, % at 20 µM. 330,000 tested, 0.33% active;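 active = versus positive control, 20 µM dose yields 30% or more activation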
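Assay system: IRE1-XBP1 luciferase reporter CHO line. Input: 1000 cells/well. Buffer or medium: F12 with 10% serum. Doses: 20 µM, 1% DMSO. Times: overnight seeding at 37 °C, 6 h compound treatment at 37 °C. Technique: Steady-Glo luciferase glow luminescence, 10 min after reagent addition.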
p97 ATPase inh = inhibitors of human p97 ATPase, primary screen, biochemical; recombinant p97 ATPase, Kinase-Glo ATP luminescence, 3 h; inhibition, % at 8 µM; 220,000 tested, 0.42% active; Transitional endoplasmic reticulum ATPase (Homo sapiens), P55072; in the data active = inhibition above about 15%
Target sequence (P55072 whole entry, looked up): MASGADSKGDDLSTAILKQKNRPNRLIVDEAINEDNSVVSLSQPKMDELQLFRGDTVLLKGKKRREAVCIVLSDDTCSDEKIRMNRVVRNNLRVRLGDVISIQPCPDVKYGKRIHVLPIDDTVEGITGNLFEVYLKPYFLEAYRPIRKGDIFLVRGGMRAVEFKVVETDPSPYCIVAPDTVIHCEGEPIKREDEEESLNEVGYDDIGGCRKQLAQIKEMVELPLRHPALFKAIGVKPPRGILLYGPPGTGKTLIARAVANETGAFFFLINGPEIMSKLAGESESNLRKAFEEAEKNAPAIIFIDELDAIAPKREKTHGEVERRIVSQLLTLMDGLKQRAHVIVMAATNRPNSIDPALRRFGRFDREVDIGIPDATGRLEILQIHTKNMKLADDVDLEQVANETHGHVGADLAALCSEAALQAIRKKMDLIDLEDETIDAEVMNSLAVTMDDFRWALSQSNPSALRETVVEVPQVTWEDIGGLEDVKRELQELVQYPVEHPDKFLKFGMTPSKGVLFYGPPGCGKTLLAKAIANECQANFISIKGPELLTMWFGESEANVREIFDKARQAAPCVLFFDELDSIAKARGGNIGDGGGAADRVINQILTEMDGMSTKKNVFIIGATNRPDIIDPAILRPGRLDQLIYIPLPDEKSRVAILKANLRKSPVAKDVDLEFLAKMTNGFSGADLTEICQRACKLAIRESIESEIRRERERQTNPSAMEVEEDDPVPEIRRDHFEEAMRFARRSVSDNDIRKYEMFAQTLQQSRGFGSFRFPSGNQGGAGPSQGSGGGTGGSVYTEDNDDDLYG
HCV NS3 hel inh = inhibitors of HCV NS3 helicase, primary screen, biochemical, Cy5 molecular beacon fluorescence | Hepatitis C virus NS3 helicase | NS3 helicase DNA unwinding | inhibition, % at 10.9 µM | 290,000 tested, 0.56% active;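 active = inhibition above the mean of all tested compounds plus 3 SD, set per campaign, cut at about 35% in these data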
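Assay system: hepatitis C virus NS3 helicase domain fragment enzyme. Also added: annealed dual-labelled DNA beacon duplex, ATP-started. Timing: 1 h reaction at 25 °C, ATP-initiated. Technique: Cy5 fluorescence at 0 and 60 min, beacon hairpin quenching. Evaluation: % inhibition of unwinding. Replication: one well per compound.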
CHOP inh = inhibitors of CHOP promoter induction, primary screen, cell-based, unfolded protein response, luciferase reporter; 220,000 tested, 3.8% active; inhibition, % at 10 µM; CHO-K1 CHOP-promoter luciferase, tunicamycin-induced, 15-18 h; AID 2732, 2010;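 active = compounds that reduced the stress-induced luciferase reporter signal by more than about 70% of percent inhibition, limit read from the data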
CHOP UPR activ = activators of apoptotic CHOP UPR arm, primary screen, cell-based, CHO-CHOP luciferase reporter, luminescence, uHTS | activation, % at 10 µM | UPR activation; percent of tunicamycin response over DMSO baseline | 330,000 tested, 0.34% active | AID 449763, 2010;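 active = at 10 µM dose, activation of 40% or more, normalized to positive control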
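assay system = CHO CHOP reporter cells | amount = 500 CHO-CHOP cells per well | buffer or medium = F12 with 10% FBS | incubation = 16-18 h cell attachment, then 6 h compound exposure, 37 °C | detection = luminescence read with Steady-Glo | read-out = percent activation relative to tunicamycin control | controls = tunicamycin high control, DMSO low control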
PfM18AAP inh = PfM18AAP inhibitors, malaria aminopeptidase, primary screen, biochemical, QFRET, recombinant enzyme; M18 aspartyl aminopeptidase (Plasmodium falciparum 3D7); H-Glu-NHMec fluorogenic cleavage; inhibition, % at 7.35 µM; 290,000 tested, 1.2% active; AID 1822, 2009;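 active = inhibition above the campaign mean inhibition over all tested compounds plus 3 SD, cut at about 28% in these data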
Numbers stand for hits; - = inactive; . = not tested or not shown. An excerpt weighted towards active compounds, which were near 4.5% of everything screened.

SMILES	XBP1 UPR activ	p97 ATPase inh	HCV NS3 hel inh	CHOP inh	CHOP UPR activ	PfM18AAP inh
CCCc1cc(=O)[nH]c(Nc2cc(OC)ccc2OC)n1	-	-	-	74	-	-
CSCCC(NC(=O)COc1ccccc1)C(=O)N1CCN(c2ccccc2O)CC1 (stereo unspecified)	-	.	.	.	-	.
C=CCNCCOCCOc1ccc(Cl)cc1C(C)(C)C	-	-	-	-	-	-
COc1ccc(Cn2c(CCC(=O)Nc3ccc(C)c(C)c3)nc3cccnc32)cc1	-	-	-	85.9	-	-
CC(O)[C@H]1CC[C@H]2[C@@H]3CC[C@H]4C[C@H](O)CC[C@]4(C)[C@H]3[C@H](O)C[C@]12C (stereo partly specified)	-	.	.	.	-	.
CC(C)c1nc2sc3c(=O)[nH]cnc3c2c2c1CCC2	-	-	-	-	-	-
Cn1c(C(=O)N2CCN(c3cccc(C(F)(F)F)c3)CC2)cc2sccc21	-	-	-	72.4	-	-
Cc1ccc(NNC(=O)c2c(C)noc2C)cc1Cl	-	-	-	-	-	30
CCOc1ccc2c(c1)C(NC(C)=O)C(=O)N2CCN1CCOCC1 (stereo unspecified)	-	.	-	.	-	-
CCOC(=O)c1sc(Nc2ccc(C)cc2C)nc1C	-	-	-	92.9	-	-
O=C(Nc1cccc(C(F)(F)F)c1)C(Sc1ncnc2ccccc12)c1ccccc1 (stereo unspecified)	-	-	-	76	-	-
Cc1ccccc1Cn1cc(NC(=O)c2nn(C)cc2Cl)cn1	-	-	-	-	-	-
COC(=O)[C@H](CC(C)C)NC(=O)Cn1cnc2c(SC)nc(N)nc21	-	.	.	.	-	.
Cc1nc2cc(-c3cccc(F)c3)nn2c(C)c1CCC(=O)NC(C)CCc1ccco1 (stereo unspecified)	-	-	-	82	-	-
COc1ccc(OC)c(S(=O)(=O)Nc2cccc(O)c2)c1	-	.	.	.	-	.
COc1ccccc1NS(=O)(=O)c1cccc(C(=O)N2CCCC2)c1	-	.	.	.	-	.
COc1cc(C(=O)OCC(=O)Nc2ccccc2C(=O)NC2CC2)c([N+](=O)[O-])cc1OC	-	.	.	.	-	.
COc1ccc(CN(C)C(=O)c2ccc(OCC(=O)N3CCOCC3)c(OC)c2)cc1	-	.	.	.	-	.
O=C(CN1C(=O)COc2ccccc21)N1CCOCC1	-	.	-	.	-	-
CCOc1ccc(S(=O)(=O)N2CCN(C(=O)C3CSC4(C)CCC(=O)N34)CC2)cc1 (stereo unspecified)	-	.	.	.	-	.
C=CCNCCCOc1ccc(Cl)cc1C(C)(C)C	-	-	-	72	-	-
CC1(C)CC(=O)N(c2cccc(C(F)(F)F)c2)C(=O)C1	-	.	-	.	-	-
CCN(CC(=O)Nc1ccccc1OC)C(=O)CN1C(=O)NC(C)(c2ccccc2)C1=O (stereo unspecified)	-	.	.	.	-	.
C/C(=N/NC(=O)Nc1ccccc1)c1ccc(C)cc1	-	-	-	-	-	-
O=C(c1ccc2[nH]c(=O)c(=O)[nH]c2c1)N1CCN(c2ccccc2)CC1	-	.	-	.	-	-
SMILES	XBP1 UPR activ	p97 ATPase inh	HCV NS3 hel inh	CHOP inh	CHOP UPR activ	PfM18AAP inh
COc1ccccc1NC(=O)CSc1nc(=O)n(Cc2ccncc2)c2c1CCCC2	-	.	.	.	-	.
O=C(CSCCNS(=O)(=O)c1ccccc1)Nc1ccccc1	-	-	-	74	-	-
Cc1ccc2nc(N3C(=O)C(O)=C(C(=O)c4ccco4)C3c3cccs3)sc2c1 (stereo unspecified)	-	-	-	93.8	-	-
Cn1cc(C2=C(c3ccc(Cl)cc3Cl)C(=O)NC2=O)c2ccccc21	-	.	-	86	-	-
CCCCn1nnnc1NCc1ccc(N(CC)CC)cc1	-	-	-	-	-	31
COC(=O)c1sccc1NC(=O)C1CC2CCC1C2 (stereo unspecified)	-	-	-	94	-	-
Cc1ccccc1Nc1nc(-c2ccccc2)c(C(=O)Nc2cccnc2)s1	-	-	-	-	-	-
CC(OC(=O)CCN1C(=O)C2CC=CCC2C1=O)C(=O)Nc1cccc(Cl)c1 (stereo unspecified)	-	.	.	.	-	.
O=c1ccsn1Cc1ccccc1	-	-	-	-	-	32.7
CSc1nc(C)cc(Oc2ccc(=O)n(C)n2)n1	-	-	-	-	-	-
CCCCN(CCCC)c1nc2ccccc2nc1NS(=O)(=O)c1ccc(NC(C)=O)cc1	-	-	-	88	-	-
Cc1ccc(NC(=O)c2csc(-c3ccccc3)c2C)cc1	.	-	-	100	.	-
Cc1ccc(NC(=O)C2SC(=Nc3ccccc3)C(C(=O)Nc3ccc(Cl)cc3)=C2N)cc1 (stereo unspecified)	.	-	-	-	.	-
Cn1c(SCC(=O)CC(=O)Nc2ccccc2)nnc1-c1ccc(O)cc1	-	-	-	-	-	-
O=C(/C=C/Nc1ccccc1Br)c1ccccn1	-	-	-	88	-	-
COc1ccc(-n2nnnc2SCc2nc3ccccc3s2)cc1	-	-	-	82	-	-
Cn1c(SCC(=O)Nc2ccc(Br)cn2)nnc1C1CC1	-	.	-	.	-	-
COC(=O)c1cc(Nc2cc(C)c3c(O)cccc3n2)cc(C(=O)OC)c1	-	-	-	-	-	-
CC1CCCN(c2ncnc3c2cnn3-c2ccc(Cl)cc2)C1 (stereo unspecified)	-	.	.	76	-	.
COc1ccc([N+](=O)[O-])cc1NC(=O)C(C)OC(=O)CC1CCCC1 (stereo unspecified)	-	.	.	.	-	.
O=C(CN(CCc1ccccc1)S(=O)(=O)c1ccc(Cl)cc1)N/N=C/c1ccc2c(c1)OCO2	-	-	-	77	-	-
O=C(c1cccc(S(=O)(=O)Nc2ccccc2Cl)c1)N1CCC1	-	.	.	.	-	.
O=C(Nc1ccc2nsnc2c1)N1CCCCCC1	-	-	-	-	-	-
Cc1ccc(-c2nc(-c3cccnc3)no2)c(C)c1	-	-	-	73	-	-
CCCCn1c(=O)[nH]c(=O)c2c1nc(-c1ccc(CC)c([N+](=O)[O-])c1)n2C	-	-	-	76	-	-
CCc1nnc(NC(=O)Cn2nc(-c3ccccc3OC)ccc2=O)s1	-	-	-	70	-	-
O=S(=O)(c1ccccc1)N1CCN(C(=S)Nc2ccc(F)cc2)CC1	-	-	-	-	-	-
C/C(=N\NC(=O)c1ccc(O)cc1)c1ccc(NC(=O)Cc2ccccc2)cc1	-	.	-	.	-	-
